Assays:
Type in all cases: cell-based, human
A549 cells [1] = assay: Colocalization / co-incubation with Cy3-cRGDfK; details: co-incubation with 1 μM Cy3-cRGDfK, 1 μM probe, 30 min
In short: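 Live A549 cells at 70% confluency in chambered slides were co-incubated 30 min at 37 °C with 1 μM Cy3-cRGDfK plus 1 μM test compound in medium. They were then PBS-washed ×3, Hoechst-stained (3 μM, 10 min, RT) and imaged by epifluorescence (TxRed and Cy5.5 filters). After 10-pixel rolling-ball background subtraction, Pearson's correlation coefficient was computed and reported as average ± SEM.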

HT-1080 cells = assay: Fluorescence cell microscopy, probe uptake; details: 1 μM probe, 30 min, 37 °C, compared to control probes
In short: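 HT-1080 cells were kept in EMEM with 10% FBS, 0.1 mM NEAA, 1.5 g/L bicarbonate, 1 mM pyruvate and 1% pen/strep (37 °C, 5% CO2), then grown to 70% confluency. They were exposed to 1 μM probe in medium for 30 min at 37 °C, washed ×3 with PBS, fixed in cold 4% PFA, Hoechst-stained and imaged (Cy5.5 filter). Intensity: rolling-ball background subtraction, auto-threshold, average ± SEM.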

A549 cells [2] = assay: Competitive blocking study of probe uptake; details: repeated many times using fixed and living cells; excess cRGDfK or Cilengitide
In short: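 A549 cells at 70% confluency on 8-well slides received 200 μM cRGDfK or 50 μM cilengitide 5 min before the test compound; the blocker stayed during a 30 min, 37 °C incubation with 1 μM test compound. Cells were then PBS-washed ×3, fixed in cold 4% PFA (20 min, RT), Hoechst-stained (3 μM) and imaged. Intensity came from 200-pixel rolling-ball background subtraction and auto-threshold, as average ± SEM.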

OVCAR-4 cells = assay: Fluorescence cell microscopy, probe uptake; details: 1 μM probe, 30 min, 37 °C, compared to control probes
In short: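 OVCAR-4 cells were maintained in RPMI-1640 with 10% FBS, 1% L-glutamine and 0.1 mM NEAA (37 °C, 5% CO2), grown to 70% confluency in chambered slides, then given 1 μM probe in medium for 30 min at 37 °C. After 3 PBS washes, they were fixed in cold 4% PFA (20 min, RT), Hoechst-stained (3 μM, 10 min) and imaged by epifluorescence. Mean intensity: 200-pixel rolling-ball subtraction, auto-threshold, average ± SEM.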

DRGDG (bicyclic or more) [SF8(DRGDG)2]
cell uptake of probe in the presence of Cy3-cRGDfK (A549 cells [1]): did not reduce cell uptake
probe uptake (mean fluorescence intensity of epifluorescence micrographs) (HT-1080 cells): Enhanced uptake
cell uptake of probe in competition imaging experiments (A549 cells [2]): not reduced
probe uptake (mean fluorescence intensity of epifluorescence micrographs) (OVCAR-4 cells): Enhanced uptake
